ChEMBL document CHEMBL3593173, “Discovery of novel N-(5-(tert-butyl)isoxazol-3-yl)-N'-phenylurea analogs as potent FLT3 inhibitors and evaluation of their activity against acute myeloid leukemia in vitro and in vivo” (Bioorg Med Chem, 2015)
≈ marks a conversion by molar mass, not a printed value.

Tests used:
MV4-11 = test: Cytotoxicity against human MV4-11 cells incubated for 72 hrs by MTT assay; type: functional, cell-based; settings: MV4-11, 72 h
Procedure, shortened: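 Leukemia cells were grown with 10% FBS at 37 °C in 5% CO₂; MV4-11 was kept in IMDM. Cells were seeded at 1–4 × 10⁴ per well, and an equal volume of medium containing increasing inhibitor concentrations was added. MTT was added for 2–4 h, formazan was dissolved in DMSO, and OD was read at 570 nm to derive IC50.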

[1] = Solubility in MeOH solution; type: physicochemical
[2] = Solubility in EtOH solution; type: physicochemical
[3] = Solubility in water; type: physicochemical
[4] = Solubility in PBS solution; type: physicochemical

solubility [1] | solubility [2] | solubility [3] | solubility [4] | SMILES | IC50 (MV4-11)
– | – | – | – | Cc1cccn2cc(-c3ccc(NC(=O)Nc4cc(C(C)(C)C)on4)cc3)nc12 | 248 nM
– | – | – | – | CC(C)(C)c1cc(NC(=O)Nc2ccc(-c3cn4ccncc4n3)cc2)no1 | 44.8 nM
– | – | – | – | Cc1ccc2nc(-c3ccc(NC(=O)Nc4cc(C(C)(C)C)on4)cc3)cn2c1 | 4.08 nM
– | – | – | – | CC(C)(C)c1cc(NC(=O)Nc2ccc(-c3nc4ccccc4s3)cc2)no1 | 172 nM
– | – | – | – | Cc1cccc2nc(-c3ccc(NC(=O)Nc4cc(C(C)(C)C)on4)cc3)cn12 | 20.2 nM
– | – | – | – | CC(C)(C)c1cc(NC(=O)Nc2ccc(-c3cn4ccc(Br)cc4n3)cc2)no1 | 9.59 nM
6830 µg/mL (≈ 17.5 mM) | 3340 µg/mL (≈ 8.58 mM) | – | – | Cc1ccn2cc(-c3ccc(NC(=O)Nc4cc(C(C)(C)C)on4)cc3)nc2c1 | 0.79 nM
5840 µg/mL (≈ 14.6 mM) | 4100 µg/mL (≈ 10.3 mM) | 26.7 µg/mL (≈ 0.0668 mM) | 10.2 µg/mL (≈ 0.0255 mM) | C#Cc1ccn2cc(-c3ccc(NC(=O)Nc4cc(C(C)(C)C)on4)cc3)nc2c1 | 3.46 nM
